# Experimental data collected from several papers.
# Compare with care: the assays were run in different laboratories.
# GLP2R: Glucagon-like peptide 2 receptor (GLP2R, Homo sapiens, UniProt O95838)
# ADRA1A: Alpha-1A adrenergic receptor (ADRA1A, Homo sapiens, UniProt P35348)
# OPRK1: Kappa-type opioid receptor (OPRK1, Cavia porcellus, UniProt P41144)
Structure (SMILES),target,test,setting,measurement,value
CC[C@H](C)[C@H](NC(=O)[C@H](CO)NC(=O)[C@H](CC(=O)O)NC(=O)[C@H](CC(C)C)NC(=O)[C@@H](NC(=O)[C@H](CCCCN)NC(=O)[C@H](CC(N)=O)NC(=O)[C@@H](NC(=O)[C@H](CC(=O)O)NC(=O)[C@H](CO)NC(=O)[C@@H](NC(=O)[C@H](Cc1ccccc1)NC(=O)[C@H](CO)NC(=O)CNC(=O)[C@H](CC(=O)O)NC(=O)[C@@H](NC(=O)[C@@H](N)Cc1c[nH]cn1)C(C)C)[C@@H](C)O)C(C)C)C(C)C)C(=O)N[C@@H](C)C(=O)N[C@@H](C)C(=O)N[C@@H](CCCCN)C(=O)N[C@@H](CCC(=O)O)C(=O)N[C@@H](Cc1ccc(O)cc1)C(=O)N[C@@H](CC(C)C)C(=O)N[C@@H](CCC(N)=O)C(=O)N[C@@H](Cc1c[nH]c2ccccc12)C(=O)N[C@H](C(=O)N[C@@H](CCSC)C(=O)N[C@@H](CC(N)=O)C(=O)N[C@@H](CO)C(=O)N[C@@H](CCCCN)C(=O)N[C@@H](C)C(=O)N[C@@H](CO)C(=O)NCC(=O)O)C(C)C,GLP2R,"reporter gene, agonist, luciferase",,EC50,> 1 µM
CC(C)C[C@H](NC(=O)[C@H](CCCCN)NC(=O)[C@@H]1CCCN1C(=O)[C@@H](N)CCCNC(=N)N)C(=O)N[C@@H](CCCCN)C(=O)O,ADRA1A,"cell-free assay, radioligand",,Ki,> 10 µM
CCCC[C@@H](NC(=O)[C@@H](N)Cc1ccc(O)cc1)C(=O)NCC(=O)N[C@@H](Cc1ccc(F)cc1)C(=O)N(C)CCC[C@@]1(c2ccc(F)cc2)OCc2cc(C#N)ccc21,ADRA1A,"ligand displacement, radioligand",,Ki,6.6 µM
N=C(N)NCCC[C@H]1NC(=O)[C@H](Cc2ccc(O)cc2)NC(=O)[C@H](CCCCN)NC(=O)[C@H](Cc2ccccc2)NC1=O,OPRK1,"ligand displacement, radioligand",cell membranes,Ki,0.0674 µM
CNc1nc2cc(OCCCCN3CCN(c4cccc(Cl)c4Cl)CC3)ccc2s1,"Histamine H2 receptor (HRH2, Homo sapiens, UniProt P25021)","ligand displacement, radioligand",,Ki,0.31 µM
Nc1ncnc2c1ncn2[C@@H]1O[C@H](COP(=O)(O)OP(=O)(O)NP(=O)(O)O)[C@@H](O)[C@H]1O,"lptB (Escherichia coli, UniProt P0A9V1)","ATPase activity, inhibitor",,Ki,25000 µM
Cc1cc(O)cc(C)c1C[C@H](C)C(=O)N[C@@H]1CCCCC[C@@H](C(N)=O)NC(=O)[C@H](Cc2ccccc2)NC(=O)[C@H](Cc2ccccc2)NC1=O,OPRK1,"ligand displacement, radioligand",cell membranes,Ki,0.302 µM
CC[C@H](C)[C@H](NC(=O)[C@H](CC(=O)O)NC(=O)[C@H](CC(N)=O)NC(=O)[C@@H](NC(=O)[C@H](Cc1ccccc1)NC(=O)[C@H](CO)NC(=O)CNC(=O)[C@H](CC(=O)O)NC(=O)[C@H](C)NC(=O)[C@@H](N)Cc1c[nH]cn1)[C@@H](C)O)C(=O)N[C@@H](CC(N)=O)C(=O)N[C@@H](CCCCN)C(=O)N[C@H](C(=O)N[C@@H](CC(C)C)C(=O)N[C@@H](CC(=O)O)C(=O)N[C@H](C(=O)N[C@H](C(=O)N[C@@H](C)C(=O)N[C@@H](C)C(=O)N[C@@H](CCC(N)=O)C(=O)N[C@@H](CCC(=O)O)C(=O)N[C@@H](Cc1ccccc1)C(=O)N[C@@H](CC(C)C)C(=O)N[C@@H](CC(=O)O)C(=O)N[C@@H](Cc1c[nH]c2ccccc12)C(=O)N[C@H](C(=O)N[C@H](C(=O)N[C@@H](CC(N)=O)C(=O)N[C@H](C(=O)N[C@@H](CCC(N)=O)C(=O)N[C@H](C(=O)N[C@H](C(=O)N[C@@H](CCC(=O)O)C(=O)O)[C@@H](C)O)C(C)C)[C@@H](C)O)[C@@H](C)CC)C(C)C)[C@@H](C)CC)[C@@H](C)CC)C(C)C,GLP2R,"reporter gene, agonist, luciferase",,EC50,> 1 µM
CCCC[C@@H](NC(=O)[C@@H](N)Cc1c(C)cc(O)cc1C)C(=O)NCC(=O)N[C@@H](Cc1ccc(F)cc1)C(=O)N(C)CCC[C@@]1(c2ccc(F)cc2)OCc2cc(C#N)ccc21,ADRA1A,"ligand displacement, radioligand",,Ki,> 10 µM
Cc1cc(O)cc(C)c1C[C@H](N)C(=O)N[C@H](CCCNC(=N)N)C(=O)N[C@@H](Cc1c[nH]c2ccccc12)C(=O)N[C@@H](CCCCN)C(N)=O,OPRK1,"ligand displacement, radioligand",cell membranes,Ki,0.0165 µM
Cc1cc(O)cc(C)c1C[C@H](C)C(=O)N[C@@H]1C/C=C\CC[C@@H](C(N)=O)NC(=O)[C@H](Cc2ccccc2)NC(=O)[C@H](Cc2ccccc2)NC1=O,OPRK1,"ligand displacement, radioligand",cell membranes,Ki,0.185 µM
Cc1cc(C)c(C[C@H](NC(=O)[C@@H](CCCNC(=N)N)NC(=O)[C@@H](N)Cc2c(C)cc(O)cc2C)C(=O)N[C@@H](CCCCN)C(N)=O)c(C)c1,OPRK1,"ligand displacement, radioligand",cell membranes,Ki,0.048 µM
Cc1cc(O)cc(C)c1C[C@H](N)C(=O)N[C@H](C)C(=O)N[C@@H](Cc1ccccc1)C(=O)N[C@@H](CCCN)C(N)=O,OPRK1,"ligand displacement, radioligand",cell membranes,Ki,0.032 µM
